Laboratory results from ChEMBL document CHEMBL1126759, “Potent HIV protease inhibitors: the development of tetrahydrofuranylglycines as novel P2-ligands and pyrazine amides as P3-ligands” (J Med Chem, 1993).

Key:
[1] = target: Human immunodeficiency virus type 1 protease (Human immunodeficiency virus 1, UniProt Q72874); assay: Tested for inhibitory concentration against HIV-1 protease
[2] = target: Human immunodeficiency virus type 1 protease (Human immunodeficiency virus 1) (UniProt Q72874); assay: Tested for inhibitory concentration against spread of HIV-1 in MT-4 human T-lymphoid cells infected with IIIb isolate; assay type: functional, cell-based
How it was run: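 MT-4 cells grown in RPMI-1640 with 10% inactivated FBS, 4 mM glutamine and penicillin/streptomycin at 37 °C under CO2. Cells were pretreated 24 h with serially diluted compound (DMSO stock), then infected at 250 000 cells/mL, MOI 0.01. Compound was refreshed every 2–3 days. CIC was read by anti-HIV-1 immunofluorescence (complete block of spread, 7–24 days) or p24 ELISA (>95% reduction).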

[3] = target: Human immunodeficiency virus type 2 pol protein (Human immunodeficiency virus 2, UniProt P88142); assay: Tested for inhibitory concentration against HIV-2 protease; assay type: functional
Chain of Human immunodeficiency virus type 2 pol protein (P88142 whole entry): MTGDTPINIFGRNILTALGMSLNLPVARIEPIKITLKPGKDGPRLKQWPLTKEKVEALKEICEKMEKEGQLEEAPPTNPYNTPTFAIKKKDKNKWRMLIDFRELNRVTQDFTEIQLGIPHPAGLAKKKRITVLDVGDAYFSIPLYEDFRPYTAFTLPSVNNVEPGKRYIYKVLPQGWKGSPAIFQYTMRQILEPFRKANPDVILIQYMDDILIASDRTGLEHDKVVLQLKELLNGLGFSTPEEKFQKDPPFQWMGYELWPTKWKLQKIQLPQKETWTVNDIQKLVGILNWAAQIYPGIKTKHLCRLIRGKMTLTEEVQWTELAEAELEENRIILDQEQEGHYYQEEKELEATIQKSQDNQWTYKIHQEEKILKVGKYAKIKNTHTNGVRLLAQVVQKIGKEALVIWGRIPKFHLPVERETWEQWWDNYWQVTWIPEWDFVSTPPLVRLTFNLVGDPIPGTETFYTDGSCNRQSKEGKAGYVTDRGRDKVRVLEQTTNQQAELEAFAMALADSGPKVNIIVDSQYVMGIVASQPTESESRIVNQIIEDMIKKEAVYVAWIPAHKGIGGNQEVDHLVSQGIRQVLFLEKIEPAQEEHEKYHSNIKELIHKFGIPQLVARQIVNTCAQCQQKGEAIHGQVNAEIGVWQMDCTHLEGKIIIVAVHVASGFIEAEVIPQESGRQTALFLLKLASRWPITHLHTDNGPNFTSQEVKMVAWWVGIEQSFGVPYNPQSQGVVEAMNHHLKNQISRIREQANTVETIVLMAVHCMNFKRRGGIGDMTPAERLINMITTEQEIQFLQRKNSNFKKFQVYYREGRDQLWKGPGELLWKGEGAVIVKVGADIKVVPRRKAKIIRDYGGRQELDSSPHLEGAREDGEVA
How it was run: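 HIV-2 protease (ROD) purified the same way as HIV-1 protease, which was bacterially expressed; value reported as IC50.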

Row | SMILES | IC50 [1] | IC95 [2] | IC50 [3]
1 | CC(C)(C)NC(=O)[C@@H]1C[C@@H]2CCCC[C@@H]2CN1C[C@@H](O)[C@H](Cc1ccccc1)NC(=O)[C@@H](NC(=O)c1ccc2ccccc2n1)[C@@H]1CCS(=O)(=O)C1 | 39 nM |  | 
2 | COC(=O)c1nc(Cl)c(N[C@H](C(=O)N[C@@H](Cc2ccccc2)[C@H](O)CN2C[C@H]3CCCC[C@H]3C[C@H]2C(=O)NC(C)(C)C)[C@H]2CCOC2)nc1N | 0.16 nM | 3 nM | 24.9 nM
3 | CC(C)(C)NC(=O)[C@@H]1C[C@@H]2CCCC[C@@H]2CN1C[C@@H](O)[C@H](Cc1ccccc1)NC(=O)[C@@H](NC(=O)c1ccc2ccccc2n1)[C@H]1CCS(=O)(=O)C1 | 0.5 nM |  | 
4 | CC(C)(C)NC(=O)[C@@H]1C[C@@H]2CCCC[C@@H]2CN1C[C@@H](O)[C@H](Cc1ccccc1)NC(=O)[C@H](CC(N)=O)NC(=O)c1ccc2ccccc2n1 |  | 22 nM | 0.5 nM
5 | CC(C)(C)NC(=O)[C@@H]1C[C@@H]2CCCC[C@@H]2CN1C[C@@H](O)[C@H](Cc1ccccc1)NC(=O)[C@@H](NC(=O)c1cc(=O)c2ccccc2o1)[C@H]1CCOC1 | 0.11 nM | 25 nM | 
6 | CC(C)[C@H](NC(=O)c1ccc2ccccc2n1)C(=O)N[C@@H](Cc1ccccc1)[C@H](O)CN1C[C@H]2CCCC[C@H]2C[C@H]1C(=O)NC(C)(C)C | 0.7 nM | 100 nM | 3.2 nM
7 | CC(C)(C)NC(=O)[C@@H]1C[C@@H]2CCCC[C@@H]2CN1C[C@@H](O)[C@H](Cc1ccccc1)NC(=O)[C@@H](NC(=O)c1ccc2ccccc2n1)C1CCOC1 (stereo partly specified) | 0.054 nM | 8 nM | 0.24 nM
8 | CN1CCN(c2ncc(C(=O)N[C@H](C(=O)N[C@@H](Cc3ccccc3)[C@H](O)CN3C[C@H]4CCCC[C@H]4C[C@H]3C(=O)NC(C)(C)C)[C@H]3CCOC3)nc2Cl)CC1 | 0.071 nM | 12 nM | 0.18 nM
9 | CC(C)[C@H](NC(=O)c1cnc2ccccc2n1)C(=O)N[C@@H](Cc1ccccc1)[C@H](O)CN1C[C@H]2CCCC[C@H]2C[C@H]1C(=O)NC(C)(C)C | 0.39 nM |  | 
10 | CN(C)c1nc(N)c(C(=O)N[C@H](C(=O)N[C@@H](Cc2ccccc2)[C@H](O)CN2C[C@H]3CCCC[C@H]3C[C@H]2C(=O)NC(C)(C)C)[C@H]2CCOC2)nc1Cl | 0.24 nM | 25 nM | 
11 | CC(C)(C)NC(=O)[C@@H]1C[C@@H]2CCCC[C@@H]2CN1C[C@@H](O)[C@H](Cc1ccccc1)NC(=O)[C@@H](NC(=O)c1ccc2ccccc2n1)[C@@H]1CCSC1 | 3.3 nM | > 200 nM | 
12 | CN(C)c1ncc(C(=O)N[C@H](C(=O)N[C@@H](Cc2ccccc2)[C@H](O)CN2C[C@H]3CCCC[C@H]3C[C@H]2C(=O)NC(C)(C)C)[C@H]2CCOC2)nc1Cl | 0.06 nM | 12 nM | 
13 | CC(C)(C)NC(=O)[C@@H]1C[C@@H]2CCCC[C@@H]2CN1C[C@@H](O)[C@H](Cc1ccccc1)NC(=O)[C@@H](NC(=O)c1ccc2ccccc2n1)[C@@H]1CCOC1 | 5.4 nM | 100 nM | 
14 | CC(C)(C)NC(=O)[C@@H]1C[C@@H]2CCCC[C@@H]2CN1C[C@@H](O)[C@H](Cc1ccccc1)NC(=O)[C@@H](NC(=O)c1cnc2ccccc2n1)[C@H]1CCOC1 | 0.12 nM | 12 nM | 
15 | CC(C)(C)NC(=O)[C@@H]1C[C@@H]2CCCC[C@@H]2CN1C[C@@H](O)[C@H](Cc1ccccc1)NC(=O)[C@@H](NC(=O)c1ccc2ccccc2n1)C1CCCC1 | 2.6 nM |  | 
16 | CC(C)(C)NC(=O)[C@@H]1C[C@@H]2CCCC[C@@H]2CN1C[C@@H](O)[C@H](Cc1ccccc1)NC(=O)[C@@H](NC(=O)c1ccc2ccccc2n1)C1CCOCC1 | 67.9 nM |  | 
17 | CC(C)(C)NC(=O)[C@@H]1C[C@@H]2CCCC[C@@H]2CN1C[C@@H](O)[C@H](Cc1ccccc1)NC(=O)[C@@H](NC(=O)c1cnccn1)[C@H]1CCOC1 | 2.83 nM |  | 
18 | CC(C)(C)NC(=O)[C@@H]1C[C@@H]2CCCC[C@@H]2CN1C[C@@H](O)[C@H](Cc1ccccc1)NC(=O)[C@@H](NC(=O)c1ccc2ccccc2n1)[C@H]1CCSC1 | 0.6 nM | 50 nM | 
19 | CC(C)[C@H](NC(=O)c1cc(=O)c2ccccc2o1)C(=O)N[C@@H](Cc1ccccc1)[C@H](O)CN1C[C@H]2CCCC[C@H]2C[C@H]1C(=O)NC(C)(C)C | 0.15 nM | 25 nM | 
